ChEMBL document CHEMBL3045743, “Synthesis and herbicidal activity of isoindoline-1,3-dione substituted benzoxazinone derivatives containing a carboxylic ester group” (J Agric Food Chem, 2009)

Assays:
Digitaria sanguinalis [1] = experiment: Pre-emergence herbicidal activity against Digitaria sanguinalis (hairy crabgrass) assessed as growth inhibition at 75 g.a.i./ha applied 24 hr after seeds were sown measured after 15 days; format: functional; conditions: read-out: GI
Summary of the method: (§1)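 Weeds sown 5 mm deep in pots of greenhouse clay soil (pH 6.5, 37.5% clay, CEC 12.9 cmol/kg) and grown at 22-25 °C. Water-diluted formulation was applied pre-emergence 24 h after sowing. Untreated and DMF solvent controls were included. Growth inhibition was visually rated in % against untreated controls after 15 days, as the mean of triplicates.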

Amaranthus spinosus [2] = experiment: Post-emergence herbicidal activity against Amaranthus spinosus assessed as growth inhibition at 37.5 g.a.i./ha applied at two-leaf stage measured after 15 days; format: functional; conditions: 360 h, read-out: GI
Summary of the method: (§2)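 Pot-grown weeds sown 5 mm deep in greenhouse clay soil (pH 6.5, 1.7% organic matter, CEC 12.9 cmol/kg) at 22-25 °C. Stock diluted with water and sprayed post-emergence: dicots at 2-leaf stage, monocots at 1-leaf stage. Untreated and DMF solvent controls were included. % growth inhibition was scored visually versus untreated controls after 15 days. Triplicates averaged.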

Setaria viridis [3] = experiment: Pre-emergence herbicidal activity against Setaria viridis (green foxtail) assessed as growth inhibition at 7.5 g.a.i./ha applied 24 hr after seeds were sown measured after 15 days; format: functional; conditions: read-out: GI
Summary of the method: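 Secondary pre-emergence test run at 7.5, 15 and 37.5 g a.i./ha on pot-grown weeds in a greenhouse at 22-25 °C. Seeds sown 5 mm deep in clay soil (pH 6.5, 1.7% organic matter, CEC 12.9 cmol/kg). Stock diluted with water and applied 24 h after sowing. Done in triplicate; visual % growth inhibition vs untreated after 15 days, averaged.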

Echinochloa crus-galli [4] = experiment: Post-emergence herbicidal activity against Echinochloa crus-galli (barnyard grass) assessed as growth inhibition at 37.5 g.a.i./ha applied at one-leaf stage measured after 15 days; format: functional; conditions: 360 h, read-out: GI; summary of the method: as §2
Digitaria sanguinalis [5] = experiment: Post-emergence herbicidal activity against Digitaria sanguinalis (hairy crabgrass) assessed as growth inhibition at 75 g.a.i./ha applied at one-leaf stage measured after 15 days; format: functional; conditions: 360 h, read-out: GI; summary of the method: as §2
Amaranthus spinosus [6] = experiment: Pre-emergence herbicidal activity against Amaranthus spinosus assessed as growth inhibition at 37.5 g.a.i./ha applied 24 hr after seeds were sown measured after 15 days; format: functional; conditions: read-out: GI; summary of the method: as §1
Glycine max [7] = experiment: Phytotoxicity against Glycine max (soybean) assessed as growth inhibition at 37.5 g.a.i/ha pre-emergent application measured after 15 days by greenhouse crop selectivity assay; format: organism-based; conditions: in vivo, other, 360 h
Summary of the method: (§3)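 Pre-emergence greenhouse crop selectivity test on pot-grown plants in clay soil (pH 6.5, 1.7% organic matter, 37.5% clay, CEC 12.9 cmol/kg). Stock solutions were diluted with water and applied at 300, 150, 75 or 37.5 g a.i./ha, in triplicate. After 15 days, phytotoxicity was scored visually against untreated controls as % crop growth inhibition, averaged over the triplicates.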

[8] = test system: Brassica rapa subsp. oleifera; experiment: Phytotoxicity against Brassica rapa subsp. oleifera assessed as growth inhibition at 150 g.a.i/ha pre-emergent application measured after 15 days by greenhouse crop selectivity assay; format: functional; conditions: pre-emergence, 360 h, read-out: GI
Summary of the method: (§4)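 Pot-grown crop in greenhouse clay soil (pH 6.5, 1.7% organic matter, 37.5% clay, CEC 12.9 cmol/kg). Stock diluted with water and applied pre-emergence at 300, 150, 75 or 37.5 g a.i./ha. Cultivated 15 days, then phytotoxicity scored visually as % growth inhibition versus untreated controls. Triplicate treatments, averaged.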

Echinochloa crus-galli [9] = experiment: Pre-emergence herbicidal activity against Echinochloa crus-galli (barnyard grass) assessed as growth inhibition at 15 g.a.i./ha applied 24 hr after seeds were sown measured after 15 days; format: functional; conditions: read-out: GI; summary of the method: as §1
Gossypium = experiment: (§5) Phytotoxicity against Gossypium (cotton) assessed as growth inhibition at 300 g.a.i/ha pre-emergent application measured after 15 days by greenhouse crop selectivity assay; format: organism-based; conditions: in vivo, other, 360 h; summary of the method: as §3
Glycine max [10] = experiment: Phytotoxicity against Glycine max (soybean) assessed as growth inhibition at 7.5 to 60 g.a.i/ha post-emergent application measured after 15 days by greenhouse crop selectivity assay; format: organism-based; conditions: in vivo, other, 360 h
Summary of the method: (§6)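 Postemergence crop selectivity test on pot-grown plants in a greenhouse, in clay soil (pH 6.5, 1.7% organic matter, CEC 12.9 cmol/kg). Stock was diluted with water and sprayed at 60, 30, 15 or 7.5 g a.i./ha, in triplicate. Growth inhibition was rated visually against untreated controls after 15 days and given as the triplicate mean percentage.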

Echinochloa crus-galli [11] = experiment: Pre-emergence herbicidal activity against Echinochloa crus-galli (barnyard grass) assessed as growth inhibition at 37.5 g.a.i./ha applied 24 hr after seeds were sown measured after 15 days; format: functional; conditions: read-out: GI; summary of the method: as §1
Digitaria sanguinalis [12] = experiment: Pre-emergence herbicidal activity against Digitaria sanguinalis (hairy crabgrass) assessed as growth inhibition at 7.5 g.a.i./ha applied 24 hr after seeds were sown measured after 15 days; format: functional; conditions: read-out: GI; summary of the method: as §1
[13] = test system: Brassica rapa subsp. oleifera; experiment: Phytotoxicity against Brassica rapa subsp. oleifera assessed as growth inhibition at 300 g.a.i/ha pre-emergent application measured after 15 days by greenhouse crop selectivity assay; format: functional; conditions: pre-emergence, 360 h, read-out: GI; summary of the method: as §4
Zea mays = experiment: (§7) Phytotoxicity against Zea mays (maize) assessed as growth inhibition at 300 g.a.i/ha pre-emergent application measured after 15 days by greenhouse crop selectivity assay; format: organism-based; conditions: in vivo, other, 360 h; summary of the method: as §3
Setaria viridis [14] = experiment: Post-emergence herbicidal activity against Setaria viridis (green foxtail) assessed as growth inhibition at 75 g.a.i./ha applied at one-leaf stage measured after 15 days; format: functional; conditions: 360 h, read-out: GI; summary of the method: as §2
Digitaria sanguinalis [15] = experiment: Post-emergence herbicidal activity against Digitaria sanguinalis (hairy crabgrass) assessed as growth inhibition at 37.5 g.a.i./ha applied at one-leaf stage measured after 15 days; format: functional; conditions: 360 h, read-out: GI; summary of the method: as §2
Amaranthus spinosus [16] = experiment: Post-emergence herbicidal activity against Amaranthus spinosus assessed as growth inhibition at 15 g.a.i./ha applied at two-leaf stage measured after 15 days; format: functional; conditions: 360 h, read-out: GI; summary of the method: as §2
Chenopodium album = experiment: Post-emergence herbicidal activity against Chenopodium album assessed as growth inhibition at 75 g.a.i./ha applied at two-leaf stage measured after 15 days; format: functional; conditions: 360 h, read-out: GI; summary of the method: as §2
Amaranthus = experiment: Post-emergence herbicidal activity against Amaranthus ascendens assessed as growth inhibition at 75 g.a.i./ha applied at two-leaf stage measured after 15 days; format: functional; conditions: 360 h, read-out: GI; summary of the method: as §2
Arachis hypogaea = experiment: Phytotoxicity against Arachis hypogaea (peanut) assessed as growth inhibition at 7.5 to 60 g.a.i/ha post-emergent application measured after 15 days by greenhouse crop selectivity assay; format: organism-based; conditions: in vivo, other, 360 h; summary of the method: as §6
Abutilon theophrasti = experiment: Pre-emergence herbicidal activity against Abutilon theophrasti (velvetleaf) assessed as growth inhibition at 15 g.a.i./ha applied 24 hr after seeds were sown measured after 15 days; format: functional; conditions: read-out: GI; summary of the method: as §1
Triticum aestivum = experiment: (§8) Phytotoxicity against Triticum aestivum (wheat) assessed as growth inhibition at 75 g.a.i/ha pre-emergent application measured after 15 days by greenhouse crop selectivity assay; format: organism-based; conditions: in vivo, other, 360 h; summary of the method: as §3
Amaranthus spinosus [17] = experiment: Pre-emergence herbicidal activity against Amaranthus spinosus assessed as growth inhibition at 15 g.a.i./ha applied 24 hr after seeds were sown measured after 15 days; format: functional; conditions: read-out: GI; summary of the method: as §1
[18] = Phytotoxicity against Triticum aestivum (wheat) assessed as growth inhibition at 150 g.a.i/ha pre-emergent application measured after 15 days by greenhouse crop selectivity assay; format: organism-based; conditions: in vivo, 150 g.a.i/ha, read-out: GI; summary of the method: as §3
[19] = as §5; format: organism-based; conditions: in vivo, 300 g.a.i/ha, read-out: GI; summary of the method: as §3
[20] = as §7; format: organism-based; conditions: in vivo, 300 g.a.i/ha, read-out: GI; summary of the method: as §3
[21] = as §8; format: organism-based; conditions: in vivo, 75 g.a.i/ha, read-out: GI; summary of the method: as §3

Structure (SMILES) | inhibition of growth at 75 g/ha (Digitaria sanguinalis [1]) [%] | inhibition of growth at 37.5 g/ha (Amaranthus spinosus [2]) [%] | inhibition of growth at 7.5 g/ha (Setaria viridis [3]) [%] | inhibition of growth at 37.5 g/ha (Echinochloa crus-galli [4]) [%] | inhibition of growth at 75 g/ha (Digitaria sanguinalis [5]) [%] | inhibition of growth at 37.5 g/ha (Amaranthus spinosus [6]) [%] | growth inhibition (GI) (Glycine max [7]) | inhibition of growth at 150 g/ha [8] [%] | inhibition of growth at 15 g/ha (Echinochloa crus-galli [9]) [%] | Activity (Glycine max [10]) | inhibition of growth at 37.5 g/ha (Echinochloa crus-galli [11]) [%] | inhibition of growth at 7.5 g/ha (Digitaria sanguinalis [12]) [%] | inhibition of growth at 300 g/ha [13] [%] | inhibition of growth at 75 g/ha (Setaria viridis [14]) [%] | inhibition of growth at 37.5 g/ha (Digitaria sanguinalis [15]) [%] | inhibition of growth at 15 g/ha (Amaranthus spinosus [16]) [%] | inhibition of growth at 75 g/ha (Chenopodium album) [%] | inhibition of growth at 75 g/ha (Amaranthus) [%] | Activity (Arachis hypogaea) | inhibition of growth at 15 g/ha (Abutilon theophrasti) [%] | further results
CCOC(=O)C(CC)N1C(=O)C(C)Oc2cc(F)c(N3C(=O)C4=C(CCCC4)C3=O)cc21 (centres undefined) | > 80 | 100 | 0 | 50 | > 80 | 100 | Not Active | > 10 | 0 | Toxic | 0 | 0 | > 10 | > 80 | 70 | 100 | > 80 | > 80 | Toxic | 40 | growth inhibition (GI) (Gossypium): Not Active; growth inhibition (GI) (Zea mays): Not Active; growth inhibition (GI) (Triticum aestivum): Not Active; inhibition of growth at 15 g/ha (Amaranthus spinosus [17]): 100%
CCOC(=O)C(C)N1C(=O)C(C)Oc2cc(F)c(N3C(=O)C4=C(CCCC4)C3=O)cc21 (centres undefined) | > 80 | 100 | 0 | 50 | > 80 | 100 | Not Active | > 10 | 10 | Toxic | 30 | 0 | > 10 | > 80 | 50 | 100 | > 80 | > 80 | Toxic | 0 | growth inhibition (GI) (Gossypium): Not Active; inhibition at 360 h [18]: > 10%; growth inhibition (GI) (Zea mays): Not Active; growth inhibition (GI) (Triticum aestivum): Not Active; inhibition of growth at 15 g/ha (Amaranthus spinosus [17]): 95%
COC(=O)C(C)N1C(=O)C(C)Oc2cc(F)c(N3C(=O)C4=C(CCCC4)C3=O)cc21 (centres undefined) | > 80 | 100 | 0 | 50 | > 80 | 100 | Not Active | > 10 | 10 | Toxic | 80 | 0 | > 10 | > 80 | 60 | 100 | > 80 | > 80 | Toxic | 60 | inhibition at 360 h [19]: > 10%; inhibition at 360 h [18]: > 10%; inhibition at 360 h [20]: > 10%; inhibition at 360 h [21]: > 10%; inhibition of growth at 15 g/ha (Amaranthus spinosus [17]): 100%
C#CCN1C(=O)COc2cc(F)c(N3C(=O)C4=C(CCCC4)C3=O)cc21 [FLUMIOXAZIN] | > 80 | 100 | 0 | 80 | > 80 | 100 | Not Active | > 10 | 50 | Toxic | 70 | 0 | > 10 | > 80 | 95 | 100 | > 80 | > 80 | Toxic | 80 | inhibition at 360 h [19]: > 10%; inhibition at 360 h [18]: > 10%; inhibition at 360 h [20]: > 10%; inhibition at 360 h [21]: > 10%; inhibition of growth at 15 g/ha (Amaranthus spinosus [17]): 100%
